Activity calls are given as the source filed them. No cut-off for these calls is given here.
Experiments:
Format in all cases: functional
[1] = system: DRG neuron; assay: Increase in Ca2+ uptake in mouse DRG neurons at 10 ug/ml by Fura-2 dye-based fluorescence microscopy in presence of KCl relative to control
How it was run: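 Mouse DRG cells plated in medium with additives and loaded with the Ca2+ dye Fura-2 AM. Compound applied at 10 μg/mL, then 25 mM KCl added. Ca2+ influx compared with control cells in the same well.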

[2] = system: DRG neuron; assay: Induction of depolarization of mouse DRG neurons at 10 ug/ml by Fura-2 dye-based fluorescence microscopy
How it was run: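 Dorsal root ganglion cells were taken from mice, plated in medium with additives and loaded with Fura-2 AM. Intracellular Ca2+ was followed as the read-out while compound was applied at 10 μg/mL. This was followed by 25 mM KCl, with responses compared against control cells in the same well.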

[3] = system: DRG neuron; assay: Increase in Ca2+ uptake in mouse DRG neurons at 20 ug/ml by Fura-2 dye-based fluorescence microscopy
How it was run: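 Mouse DRG cells plated in medium with additives and loaded with the Ca2+ dye Fura-2 AM. Compound applied directly at 20 μg/mL. Read-out is the fraction of cells showing a rise in Ca2+ concentration.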

Compound	Activity [1]	Activity [2]	Activity [3]
CC(=O)Cc1cc2c(c(O)c1C(=O)O)-c1cc3c(c(O)c1CC2)C(=O)c1c(O)cc(O)cc1[C@H]3[C@H]1c2cc(O)cc(O)c2C(=O)c2c1cc1c(c2O)CCc2cc(CC(C)=O)c(C(=O)O)c(O)c2-1 (stereo in doubt; 1a)	Active	inactive	–
Cc1cc2cc(CCC(=O)O)c(O)c(O)c2c(=O)o1	–	–	Active

From ChEMBL document CHEMBL3352407, “Griseorhodins D-F, neuroactive intermediates and end products of post-PKS tailoring modification in Griseorhodin biosynthesis” (J Nat Prod, 2014)
